Data reported in ChEMBL document CHEMBL1138153, “N-substituted 4beta-methyl-5-(3-hydroxyphenyl)-7alpha-amidomorphans are potent, selective kappa opioid receptor antagonists” (J Med Chem, 2006).

Key:
[1] = molecular target: Mu-type opioid receptor (Homo sapiens) (UniProt P35372); assay: Inhibition of DAMGO stimulated [35S]GTP-gamma-S binding to cloned human mu opioid receptor expressed in CHO cells; format: functional, cell-based
Outline: (§1)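 Antagonism measured as a rightward shift of the agonist concentration–response curve for [35S]GTPγS binding in CHO cells expressing the cloned human receptor. Curves were run with and without one fixed concentration of test compound. Ke = [L]/(DR − 1), where [L] is the test compound concentration and DR is the ratio of agonist EC50 with versus without test compound.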

[2] = molecular target: Delta-type opioid receptor (Homo sapiens) (UniProt P41143); assay: Inhibition of DPDPE stimulated [35S]GTP-gamma-S binding to cloned human delta opioid receptor expressed in CHO cells; format: functional, cell-based; outline: as §1
Sequence of Delta-type opioid receptor (Homo sapiens) (P41143 whole entry): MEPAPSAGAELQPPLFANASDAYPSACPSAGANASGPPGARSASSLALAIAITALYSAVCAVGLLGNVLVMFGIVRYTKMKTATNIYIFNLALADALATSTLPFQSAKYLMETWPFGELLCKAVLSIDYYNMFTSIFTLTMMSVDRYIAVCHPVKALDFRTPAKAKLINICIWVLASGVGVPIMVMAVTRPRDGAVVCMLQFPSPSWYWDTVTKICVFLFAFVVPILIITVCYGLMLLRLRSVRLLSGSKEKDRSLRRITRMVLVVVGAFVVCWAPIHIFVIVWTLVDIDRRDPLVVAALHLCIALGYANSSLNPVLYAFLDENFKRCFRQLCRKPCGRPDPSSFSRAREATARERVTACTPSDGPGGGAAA

[3] = molecular target: Opioid receptors; delta & kappa (Homo sapiens) (UniProt P41145+P41143); assay: Selectivity for human kappa opioid receptor over human delta opioid receptor; format: protein assay
Sequence of Opioid receptors; delta & kappa (Homo sapiens) (P41143 whole entry, looked up): as the sequence (P41143 whole entry) above
Sequence of Opioid receptors; delta & kappa (Homo sapiens) (P41145 whole entry, looked up): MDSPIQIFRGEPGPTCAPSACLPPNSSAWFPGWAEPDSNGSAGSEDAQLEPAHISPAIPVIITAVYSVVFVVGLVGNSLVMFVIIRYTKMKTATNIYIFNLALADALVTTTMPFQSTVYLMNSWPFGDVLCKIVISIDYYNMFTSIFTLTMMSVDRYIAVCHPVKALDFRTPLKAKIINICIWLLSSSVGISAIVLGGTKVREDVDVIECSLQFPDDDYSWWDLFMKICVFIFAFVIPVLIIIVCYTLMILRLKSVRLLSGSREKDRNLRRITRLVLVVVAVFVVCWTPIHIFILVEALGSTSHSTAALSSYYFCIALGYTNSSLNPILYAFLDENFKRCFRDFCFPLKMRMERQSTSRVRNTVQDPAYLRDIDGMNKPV

[4] = molecular target: Kappa-type opioid receptor (Homo sapiens) (UniProt P41145); assay: Inhibition of U69,593 stimulated [35S]GTP-gamma-S binding to cloned human kappa opioid receptor expressed in CHO cells; format: functional, cell-based; outline: as §1
Sequence of Kappa-type opioid receptor (Homo sapiens) (P41145 whole entry): as the sequence (P41145 whole entry, looked up) above

[5] = molecular target: Opioid receptors; mu & kappa (Homo sapiens) (UniProt P41145+P35372); assay: Selectivity for human kappa opioid receptor over human mu opioid receptor; format: protein assay
Sequence of Opioid receptors; mu & kappa (Homo sapiens) (P35372 whole entry, looked up): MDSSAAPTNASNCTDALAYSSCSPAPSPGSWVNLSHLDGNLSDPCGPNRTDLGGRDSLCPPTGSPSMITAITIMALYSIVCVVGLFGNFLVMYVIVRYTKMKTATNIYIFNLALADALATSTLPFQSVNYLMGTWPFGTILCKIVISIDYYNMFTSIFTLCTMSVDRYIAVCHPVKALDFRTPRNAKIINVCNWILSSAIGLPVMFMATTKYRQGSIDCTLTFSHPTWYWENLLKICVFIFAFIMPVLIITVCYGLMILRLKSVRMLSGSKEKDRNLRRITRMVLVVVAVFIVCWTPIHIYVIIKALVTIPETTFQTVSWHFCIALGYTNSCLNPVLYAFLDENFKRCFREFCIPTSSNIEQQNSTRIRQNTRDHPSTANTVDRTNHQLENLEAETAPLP
Sequence of Opioid receptors; mu & kappa (Homo sapiens) (P41145 whole entry, looked up): as the sequence (P41145 whole entry, looked up) above

Sequence of Mu-type opioid receptor (Homo sapiens) (P35372 whole entry): as the sequence (P35372 whole entry, looked up) above

| Structure (SMILES) | Ke [1] | Ke [2] | Ratio Ke [3] | Ke [4] | Ratio Ke [5] |
| --- | --- | --- | --- | --- | --- |
| CCCCCCN1CC(C)C2(c3cccc(O)c3)CC1C[C@H](NC(=O)CCN1CCc3ccccc3C1)C2 (stereo partly specified) | 103 nM | 145 nM | 725 | 0.2 nM | 515 |
| COc1cc2c(cc1OC)CN(CCC(=O)N[C@H]1CC3CC(c4cccc(O)c4)(C1)C(C)CN3CCCc1ccccc1)CC2 (single isomer, unassigned; (-)) | 218 nM | 40 nM | 74 | 0.54 nM | 404 |
| COc1ccc2c(c1)CCN(CCC(=O)N[C@H]1CC3CC(c4cccc(O)c4)(C1)C(C)CN3CCCc1ccccc1)C2 (stereo partly specified) | 261 nM | 42 nM | 350 | 0.12 nM | 2180 |
| CC1CN(CCCc2ccccc2)C2C[C@H](NC(=O)CCN3CCN(C)CC3)CC1(c1cccc(O)c1)C2 (stereo partly specified) | 82 nM | 186 nM | 214 | 0.87 nM | 94 |
| CC1CCN(CCC(=O)N[C@H]2CC3CC(c4cccc(O)c4)(C2)C(C)CN3CCCc2ccccc2)CC1 (stereo partly specified) | 176 nM | 313 nM | 666 | 0.47 nM | 374 |
| CC1CN(CCCc2ccccc2)C2C[C@H](NC(=O)CCN3CCOCC3)CC1(c1cccc(O)c1)C2 (stereo partly specified) | 259 nM | 77 nM | 35 | 2.2 nM | 118 |
| CC(C)[C@@H](CN1CC[C@@](C)(c2cccc(O)c2)[C@@H](C)C1)NC(=O)[C@H]1Cc2ccc(O)cc2CN1 |  |  |  | 0.02 nM |  |
| COc1ccc2c(c1)CN(CCC(=O)N[C@H]1CC3CC(c4cccc(O)c4)(C1)C(C)CN3CCCc1ccccc1)CC2 (stereo partly specified) | 28 nM | 35 nM | 125 | 0.28 nM | 100 |
| CC1CN(CCCc2ccccc2)C2C[C@H](NC(=O)CCN3CCc4c(O)cccc4C3)CC1(c1cccc(O)c1)C2 (stereo partly specified) | 4.6 nM | 25 nM | 357 | 0.07 nM | 66 |
| CC1CN(CCCc2ccccc2)C2C[C@H](NC(=O)CCN3CCCCC3)CC1(c1cccc(O)c1)C2 (stereo partly specified) | 42 nM | 33 nM | 138 | 0.24 nM | 175 |

Other lines, results leading:

| Ke [1] | Ke [2] | Ratio Ke [3] | Ke [4] | Ratio Ke [5] | Structure (SMILES) |
| --- | --- | --- | --- | --- | --- |
| 48 nM | 13 nM | 144 | 0.09 nM | 533 | CC1CN(CCCc2ccccc2)C2C[C@H](NC(=O)CCN3CCc4ccccc4C3)CC1(c1cccc(O)c1)C2 (stereo partly specified) |
| 28 nM | 25 nM | 625 | 0.04 nM | 700 | Cc1ccccc1CCN1CC(C)C2(c3cccc(O)c3)CC1C[C@H](NC(=O)CCN1CCc3ccccc3C1)C2 (stereo partly specified) |
| 35 nM | 52 nM | 163 | 0.32 nM | 109 | CC1CN(CCCc2ccco2)C2C[C@H](NC(=O)CCN3CCc4ccccc4C3)CC1(c1cccc(O)c1)C2 (stereo partly specified) |
| 52 nM | 62 nM | 689 | 0.09 nM | 578 | CC1CN(CCCc2ccccc2)C2C[C@H](NC(=O)CCN3CCc4ccc(O)cc4C3)CC1(c1cccc(O)c1)C2 (stereo partly specified) |
| 41 nM | 20 nM | 100 | 0.2 nM | 205 | Cc1ccccc1CCCN1CC(C)C2(c3cccc(O)c3)CC1C[C@H](NC(=O)CCN1CCc3ccccc3C1)C2 (stereo partly specified) |
| 26 nM | 32 nM | 107 | 0.3 nM | 87 | CC1CN(CCCc2ccccc2)C2C[C@H](NC(=O)CCN3CCc4cc(O)ccc4C3)CC1(c1cccc(O)c1)C2 (stereo partly specified) |
| 52 nM | 29 nM | 26 | 1.1 nM | 47 | CC1CN(CCCc2ccsc2)C2C[C@H](NC(=O)CCN3CCc4ccccc4C3)CC1(c1cccc(O)c1)C2 (stereo partly specified) |
| 25 nM | 19 nM | 11 | 1.8 nM | 14 | CC1CN(CCCc2cccs2)C2C[C@H](NC(=O)CCN3CCc4ccccc4C3)CC1(c1cccc(O)c1)C2 (stereo partly specified) |
| > 500 nM | > 500 nM | > 82 | 6.1 nM | > 82 | Cc1ccccc1CN1CC(C)C2(c3cccc(O)c3)CC1C[C@H](NC(=O)CCN1CCc3ccccc3C1)C2 (stereo partly specified) |
